Measurements taken from ChEMBL document CHEMBL1127343, “"Glycylcyclines". 3. 9-Aminodoxycyclinecarboxamides” (1994).
In brackets after ≈: the same amount, converted by molar mass. Where a SMILES comes first, the peptide text is derived from it. The star is where a group is joined. X1 = C[C@H]1c2ccc(N*)c(O)c2C(=O)C2=C(O)[C@]3(O)C(O)=C(C(N)=O)C(=O)[C@@H](N(C)C)C3[C@@H](O)C21

Assays:
Format in all cases: functional
[1] = system: Escherichia coli; assay: In vitro antibacterial activity was measured on gram negative bacteria Escherichia coli J3272 tet-C(efflux resistance) cell lines
[2] = system: Escherichia coli; assay: In vitro antibacterial activity was measured on gram negative bacteria Escherichia coli PRP-1 tet-a(efflux resistance) cell lines
[3] = system: Escherichia coli; assay: In vitro antibacterial activity was measured on gram negative bacteria Escherichia coli UBMS 88-1 tet-B(efflux resistance) cell lines
[4] = system: Escherichia coli; assay: In vitro antibacterial activity was measured on gram negative bacteria Escherichia coli UBMS 90-4 tet-M (ribosomal protection) cell lines
Method in brief: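 Agar dilution MIC on Mueller-Hinton II agar. Inoculum (1–5) × 10^5 CFU/mL, drug range 32–0.004 μg/mL. Plates incubated 18 h at 35 °C in a forced-air incubator. MIC is the lowest concentration that inhibits growth. The strain panel covered tetracycline-sensitive and -resistant strains. Tetracycline, minocycline and doxycycline were run as standards in each assay.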

[5] = system: Escherichia coli; assay: In vitro antibacterial activity was measured on gram negative bacteria Escherichia coli UBMS 90-5 sensitive cell lines
Method in brief: (§1)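 MIC by agar dilution on Mueller-Hinton II agar; inoculum (1–5) × 10^5 CFU/mL; antibiotic range 32–0.004 μg/mL; plates incubated 18 h at 35 °C in forced-air incubator. MIC taken as lowest concentration inhibiting growth. Tetracycline, minocycline and doxycycline run as standards in each assay.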

[6] = system: Staphylococcus aureus; assay: In vitro antibacterial activity was measured on gram positive bacteria Staphylococcus aureus UBMS 90-1 tet-M (ribosomal protection) cell lines; method in brief: as §1
[7] = system: Staphylococcus aureus; assay: In vitro antibacterial activity was measured on gram positive bacteria Staphylococcus aureus UBMS 90-3 sensitive cell lines; method in brief: as §1
[8] = system: Staphylococcus aureus; assay: In vitro antibacterial activity was measured on gram positive bacteria Staphylococcus aureus smith cell lines; method in brief: as §1
[9] = system: Staphylococcus aureus; assay: In vitro antibacterial activity was measured on gram positive bacteria Staphylococcus aureus UBMS 88-7 tet-k(efflux resistance) cell lines

Compound: C[C@H]1c2cccc(O)c2C(=O)C2=C(O)[C@]3(O)C(O)=C(C(N)=O)C(=O)[C@@H](N(C)C)[C@@H]3[C@@H](O)C21 (some centres not stated)
- MIC [1]: 16 µg/mL (≈ 36 µM)
- MIC [2]: 16 µg/mL (≈ 36 µM)
- MIC [3]: 32 µg/mL (≈ 72 µM)
- MIC [4]: > 32 µg/mL
- MIC [5]: 1 µg/mL (≈ 2.25 µM)
- MIC [6]: 8 µg/mL (≈ 18 µM)
- MIC [7]: 0.12 µg/mL (≈ 0.27 µM)
- MIC [8]: 0.12 µg/mL (≈ 0.27 µM)

Compound: C[C@H]1c2ccc(NC(=O)CN3CCCCC3)c(O)c2C(=O)C2=C(O)[C@]3(O)C(O)=C(C(N)=O)C(=O)[C@@H](N(C)C)C3[C@@H](O)C21 (some centres not stated)
- MIC [2]: 2 µg/mL (≈ 3.42 µM)
- MIC [4]: 1 µg/mL (≈ 1.71 µM)
- MIC [5]: 0.5 µg/mL (≈ 0.855 µM)
- MIC [6]: 1 µg/mL (≈ 1.71 µM)
- MIC [7]: 0.12 µg/mL (≈ 0.205 µM)
- MIC [8]: 0.25 µg/mL (≈ 0.428 µM)

Compound: CC(C)C[C@H](NC(=O)[C@H](CC(C)C)NC(=O)[C@H](CC(C)C)NC(=O)[C@@H](N)CC(C)C)C(=O)Nc1ccc2c(c1O)C(=O)C1=C(O)[C@]3(O)C(O)=C(C(N)=O)C(=O)[C@@H](N(C)C)C3[C@@H](O)C1[C@H]2C (some centres not stated) (H-LLLL-X1)
- MIC [4]: > 32 µg/mL
- MIC [5]: > 32 µg/mL
- MIC [6]: > 32 µg/mL
- MIC [7]: 32 µg/mL (≈ 35.1 µM)
- MIC [8]: 16 µg/mL (≈ 17.5 µM)

Compound: CC(C)C[C@H](N)C(=O)Nc1ccc2c(c1O)C(=O)C1=C(O)[C@]3(O)C(O)=C(C(N)=O)C(=O)[C@@H](N(C)C)C3[C@@H](O)C1[C@H]2C (some centres not stated)
- MIC [1]: 4 µg/mL (≈ 6.99 µM)
- MIC [2]: 16 µg/mL (≈ 27.9 µM)
- MIC [3]: 2 µg/mL (≈ 3.49 µM)
- MIC [4]: 1 µg/mL (≈ 1.75 µM)
- MIC [5]: 1 µg/mL (≈ 1.75 µM)
- MIC [9]: 2 µg/mL (≈ 3.49 µM)
- MIC [6]: 1 µg/mL (≈ 1.75 µM)
- MIC [7]: 0.5 µg/mL (≈ 0.873 µM)
- MIC [8]: 0.5 µg/mL (≈ 0.873 µM)

Compound: CCN(CC)CC(=O)Nc1ccc2c(c1O)C(=O)C1=C(O)[C@]3(O)C(O)=C(C(N)=O)C(=O)[C@@H](N(C)C)C3[C@@H](O)C1[C@H]2C (some centres not stated)
- MIC [1]: 2 µg/mL (≈ 3.49 µM)
- MIC [2]: 4 µg/mL (≈ 6.99 µM)
- MIC [3]: 1 µg/mL (≈ 1.75 µM)
- MIC [4]: 0.5 µg/mL (≈ 0.873 µM)
- MIC [5]: 0.5 µg/mL (≈ 0.873 µM)
- MIC [9]: 1 µg/mL (≈ 1.75 µM)
- MIC [6]: 2 µg/mL (≈ 3.49 µM)
- MIC [7]: 0.12 µg/mL (≈ 0.21 µM)
- MIC [8]: 0.25 µg/mL (≈ 0.437 µM)

Compound: C[C@H]1c2ccc(NC=O)c(O)c2C(=O)C2=C(O)[C@]3(O)C(O)=C(C(N)=O)C(=O)[C@@H](N(C)C)C3[C@@H](O)C21 (some centres not stated)
- MIC [4]: > 32 µg/mL
- MIC [5]: 2 µg/mL (≈ 4.1 µM)
- MIC [6]: > 32 µg/mL
- MIC [7]: 0.12 µg/mL (≈ 0.246 µM)
- MIC [8]: 0.12 µg/mL (≈ 0.246 µM)

Compound: C[C@H]1c2ccc(NC(=O)CN(C)C)c(O)c2C(=O)C2=C(O)[C@]3(O)C(O)=C(C(N)=O)C(=O)[C@@H](N(C)C)C3[C@@H](O)C21 (some centres not stated)
- MIC [1]: 8 µg/mL (≈ 14.7 µM)
- MIC [2]: 2 µg/mL (≈ 3.67 µM)
- MIC [3]: 1 µg/mL (≈ 1.84 µM)
- MIC [4]: 0.25 µg/mL (≈ 0.459 µM)
- MIC [5]: 0.5 µg/mL (≈ 0.918 µM)
- MIC [9]: 4 µg/mL (≈ 7.35 µM)
- MIC [6]: 0.5 µg/mL (≈ 0.918 µM)
- MIC [7]: 0.12 µg/mL (≈ 0.22 µM)
- MIC [8]: 0.25 µg/mL (≈ 0.459 µM)

Compound: CN(C)[C@@H]1C(O)=C(C(N)=O)C(=O)[C@@]2(O)C(O)=C3C(=O)c4c(O)cccc4C[C@H]3C[C@@H]12 [SANCYCLINE]
- MIC [1]: 4 µg/mL (≈ 9.65 µM)
- MIC [2]: 8 µg/mL (≈ 19.3 µM)
- MIC [4]: 16 µg/mL (≈ 38.6 µM)
- MIC [5]: 2 µg/mL (≈ 4.83 µM)
- MIC [9]: 4 µg/mL (≈ 9.65 µM)
- MIC [6]: 2 µg/mL (≈ 4.83 µM)
- MIC [7]: 0.25 µg/mL (≈ 0.603 µM)
- MIC [8]: 0.25 µg/mL (≈ 0.603 µM)

Compound: CN(C)CC(=O)Nc1ccc2c(c1O)C(=O)C1=C(O)[C@]3(O)C(O)=C(C(N)=O)C(=O)[C@@H](N(C)C)[C@@H]3CC1C2 (some centres not stated)
- MIC [1]: 2 µg/mL (≈ 3.89 µM)
- MIC [2]: 2 µg/mL (≈ 3.89 µM)
- MIC [3]: 1 µg/mL (≈ 1.94 µM)
- MIC [4]: 0.25 µg/mL (≈ 0.486 µM)
- MIC [5]: 0.25 µg/mL (≈ 0.486 µM)
- MIC [9]: 1 µg/mL (≈ 1.94 µM)
- MIC [6]: 0.25 µg/mL (≈ 0.486 µM)
- MIC [7]: 0.12 µg/mL (≈ 0.233 µM)
- MIC [8]: 0.12 µg/mL (≈ 0.233 µM)

Compound: CC(C)C[C@@H](N)C(=O)Nc1ccc2c(c1O)C(=O)C1=C(O)[C@]3(O)C(O)=C(C(N)=O)C(=O)[C@@H](N(C)C)C3[C@@H](O)C1[C@H]2C (some centres not stated)
- MIC [1]: 16 µg/mL (≈ 27.9 µM)
- MIC [4]: 4 µg/mL (≈ 6.99 µM)
- MIC [5]: 8 µg/mL (≈ 14 µM)
- MIC [9]: 16 µg/mL (≈ 27.9 µM)
- MIC [6]: > 32 µg/mL
- MIC [7]: 2 µg/mL (≈ 3.49 µM)
- MIC [8]: 2 µg/mL (≈ 3.49 µM)

Compound: C[C@H]1c2ccc(NC(=O)CN3CCCC3)c(O)c2C(=O)C2=C(O)[C@]3(O)C(O)=C(C(N)=O)C(=O)[C@@H](N(C)C)C3[C@@H](O)C21 (some centres not stated)
- MIC [1]: 1 µg/mL (≈ 1.75 µM)
- MIC [2]: 2 µg/mL (≈ 3.51 µM)
- MIC [4]: 0.25 µg/mL (≈ 0.438 µM)
- MIC [5]: 0.5 µg/mL (≈ 0.876 µM)
- MIC [9]: 4 µg/mL (≈ 7.01 µM)
- MIC [6]: 1 µg/mL (≈ 1.75 µM)
- MIC [7]: 0.25 µg/mL (≈ 0.438 µM)
- MIC [8]: 0.5 µg/mL (≈ 0.876 µM)

Compound: CN(C)c1ccc(O)c2c1CC1C[C@H]3[C@H](N(C)C)C(=O)C(C(N)=O)=C(O)[C@@]3(O)C(=O)C1=C2O (some centres not stated)
- MIC [4]: > 32 µg/mL
- MIC [5]: 1 µg/mL (≈ 2.19 µM)
- MIC [6]: 4 µg/mL (≈ 8.74 µM)
- MIC [7]: 0.06 µg/mL (≈ 0.131 µM)
- MIC [8]: 0.12 µg/mL (≈ 0.262 µM)

Compound: C[C@H](N)C(=O)Nc1ccc2c(c1O)C(=O)C1=C(O)[C@]3(O)C(O)=C(C(N)=O)C(=O)[C@@H](N(C)C)C3[C@@H](O)C1[C@H]2C (some centres not stated)
- MIC [1]: > 32 µg/mL
- MIC [2]: > 32 µg/mL
- MIC [3]: 16 µg/mL (≈ 30.2 µM)
- MIC [4]: 8 µg/mL (≈ 15.1 µM)
- MIC [5]: 8 µg/mL (≈ 15.1 µM)
- MIC [9]: > 32 µg/mL
- MIC [6]: 8 µg/mL (≈ 15.1 µM)
- MIC [7]: 2 µg/mL (≈ 3.77 µM)
- MIC [8]: 2 µg/mL (≈ 3.77 µM)

Compound: CC(C)C[C@@H](N)C(=O)Nc1ccc2c(c1O)C(=O)C1=C(O)[C@]3(O)C(O)=C(C(N)=O)C(=O)[C@@H](N(C)C)C3CC1C2 (some centres not stated)
- MIC [4]: 8 µg/mL (≈ 14.7 µM)
- MIC [5]: 8 µg/mL (≈ 14.7 µM)
- MIC [6]: 16 µg/mL (≈ 29.5 µM)
- MIC [7]: 8 µg/mL (≈ 14.7 µM)
- MIC [8]: 8 µg/mL (≈ 14.7 µM)
